Measured values published in ChEMBL document CHEMBL4814034, “Discovery of N-amido-phenylsulfonamide derivatives as novel microsomal prostaglandin E2 synthase-1 (mPGES-1) inhibitors” (Bioorg Med Chem Lett, 2021).

Key:
CYP3A4 = CYP3A4 (Homo sapiens, UniProt P08684); test: Inhibition of CYP3A4 in human liver microsomes assessed as enzyme remaining activity at 10 uM using testosterone as substrate incubated for 20 mins in presence of NADPH by LC-MS/MS analysis relative to control; assay type: ADME; conditions: probe testosterone, read-out: Activity
CYP3A4, sequence (P08684 whole entry): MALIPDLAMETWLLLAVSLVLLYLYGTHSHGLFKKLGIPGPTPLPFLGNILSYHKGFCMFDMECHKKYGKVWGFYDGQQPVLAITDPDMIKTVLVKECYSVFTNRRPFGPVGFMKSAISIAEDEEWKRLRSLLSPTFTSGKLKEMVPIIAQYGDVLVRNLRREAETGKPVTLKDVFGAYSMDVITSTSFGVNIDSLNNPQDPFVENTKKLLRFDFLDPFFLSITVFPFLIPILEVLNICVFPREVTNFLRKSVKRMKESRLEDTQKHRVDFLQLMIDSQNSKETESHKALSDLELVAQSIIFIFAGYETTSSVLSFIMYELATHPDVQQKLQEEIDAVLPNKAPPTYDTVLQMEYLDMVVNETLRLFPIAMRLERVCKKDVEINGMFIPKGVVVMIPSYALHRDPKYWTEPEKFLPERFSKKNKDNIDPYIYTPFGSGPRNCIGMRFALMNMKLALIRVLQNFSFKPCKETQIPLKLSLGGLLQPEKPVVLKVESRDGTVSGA
Outline: (§1)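 CYP1A2, 2C9, 2C19, 2D6 and 3A4 activities measured with each compound at 10 µM; result given as % of control activity.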

CYP1A2 = biological target: T1, CYP1A2 (Homo sapiens, UniProt P05177); test: Inhibition of CYP1A2 in human liver microsomes assessed as enzyme remaining activity at 10 uM using phenacetin as substrate incubated for 20 mins in presence of NADPH by LC-MS/MS analysis relative to control; assay type: ADME; conditions: probe phenacetin, read-out: Activity; outline: as §1
T1 sequence (P05177 whole entry): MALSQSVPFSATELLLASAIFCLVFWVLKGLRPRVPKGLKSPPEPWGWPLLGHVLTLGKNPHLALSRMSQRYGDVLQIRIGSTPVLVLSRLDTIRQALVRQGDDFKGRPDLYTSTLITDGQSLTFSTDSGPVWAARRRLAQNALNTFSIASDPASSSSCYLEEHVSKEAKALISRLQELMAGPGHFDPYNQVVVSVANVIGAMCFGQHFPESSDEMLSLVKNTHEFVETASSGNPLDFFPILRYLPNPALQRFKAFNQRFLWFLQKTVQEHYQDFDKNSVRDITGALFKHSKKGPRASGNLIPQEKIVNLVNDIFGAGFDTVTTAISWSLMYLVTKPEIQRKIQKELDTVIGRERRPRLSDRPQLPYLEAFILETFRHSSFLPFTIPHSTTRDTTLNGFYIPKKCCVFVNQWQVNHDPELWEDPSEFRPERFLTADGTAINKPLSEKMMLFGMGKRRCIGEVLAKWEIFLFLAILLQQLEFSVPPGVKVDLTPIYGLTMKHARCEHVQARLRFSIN

[1] = Metabolic stability in dog liver microsomes assessed as parent compound remaining at 1 uM incubated for 30 mins in presence of NADPH by LC-MS/MS analysis; assay type: ADME, Canis lupus familiaris, Microsome; conditions: read-out: Stabilty
Outline: (§2)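 Single-point metabolic stability in mouse, rat, dog and human liver microsomes. Compound at 1.0 µM incubated with 1.0 mg/mL protein at 37 °C for 30 min; % parent remaining reported.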

Prostaglandin E synthase [2] = biological target: T2, Prostaglandin E synthase (Homo sapiens, UniProt O14684); test: Inhibition of mPGES-1 in human A549 cells assessed as reduction in IL-1beta stimulated PGE2 production incubated for 24 hrs by EIA; assay type: cell-based
T2 sequence (O14684 whole entry): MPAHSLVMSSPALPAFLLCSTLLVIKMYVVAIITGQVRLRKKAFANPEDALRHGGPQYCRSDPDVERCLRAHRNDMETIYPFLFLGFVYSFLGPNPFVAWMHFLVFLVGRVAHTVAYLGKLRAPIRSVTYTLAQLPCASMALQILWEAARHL

Prostaglandin E synthase [3] = biological target: T2, Prostaglandin E synthase; test: Inhibition of mPGES-1 activity in IL-1beta stimulated human A549 cells by cell-free assay
Outline: (§3)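 Cell-free mPGES-1 assay using microsomal preparation from IL-1β-stimulated A549 cells. Preincubated with compounds or DMSO vehicle for 15 min on ice, then reacted 1 min with substrate. PGE2 production measured by EIA kit. Remaining activity expressed as % of control, mean ± SDs (n = 3).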

CYP2D6 = CYP2D6 (Homo sapiens, UniProt P10635); test: Inhibition of CYP2D6 in human liver microsomes assessed as enzyme remaining activity at 10 uM using bufuralol as substrate incubated for 20 mins in presence of NADPH by LC-MS/MS analysis relative to control; assay type: ADME; conditions: probe bufuralol, read-out: Activity; outline: as §1
CYP2D6, sequence (P10635 whole entry): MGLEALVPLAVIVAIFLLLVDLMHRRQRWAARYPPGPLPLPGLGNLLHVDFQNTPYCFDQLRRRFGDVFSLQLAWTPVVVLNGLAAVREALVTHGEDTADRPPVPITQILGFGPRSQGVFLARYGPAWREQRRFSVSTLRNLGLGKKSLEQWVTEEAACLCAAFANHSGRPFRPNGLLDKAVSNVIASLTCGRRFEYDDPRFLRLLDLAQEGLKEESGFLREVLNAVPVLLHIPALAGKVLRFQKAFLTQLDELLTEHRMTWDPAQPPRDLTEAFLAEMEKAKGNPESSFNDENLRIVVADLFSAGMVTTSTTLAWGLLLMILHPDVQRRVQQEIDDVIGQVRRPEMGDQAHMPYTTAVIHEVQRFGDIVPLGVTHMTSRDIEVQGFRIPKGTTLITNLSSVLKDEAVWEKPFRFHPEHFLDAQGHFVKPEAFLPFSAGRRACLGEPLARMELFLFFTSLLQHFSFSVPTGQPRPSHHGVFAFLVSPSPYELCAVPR

[4] = Metabolic stability in mouse liver microsomes assessed as parent compound remaining at 1 uM incubated for 30 mins in presence of NADPH by LC-MS/MS analysis; assay type: ADME, Microsome; conditions: read-out: Stabilty; outline: as §2
[5] = Stability in human plasma assessed as parent compound remaining at 10 uM after 30 mins by UPLC-MS analysis; assay type: ADME, cell-free; conditions: read-out: Stabilty
Outline: (§4)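 Compounds at 10 µM incubated in human or rat plasma; % remaining after 30 min reported.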

[6] = biological target: Voltage-gated inwardly rectifying potassium channel KCNH2 (Homo sapiens, UniProt Q12809); test: Binding affinity to human ERG
Voltage-gated inwardly rectifying potassium channel KCNH2, sequence (Q12809 whole entry): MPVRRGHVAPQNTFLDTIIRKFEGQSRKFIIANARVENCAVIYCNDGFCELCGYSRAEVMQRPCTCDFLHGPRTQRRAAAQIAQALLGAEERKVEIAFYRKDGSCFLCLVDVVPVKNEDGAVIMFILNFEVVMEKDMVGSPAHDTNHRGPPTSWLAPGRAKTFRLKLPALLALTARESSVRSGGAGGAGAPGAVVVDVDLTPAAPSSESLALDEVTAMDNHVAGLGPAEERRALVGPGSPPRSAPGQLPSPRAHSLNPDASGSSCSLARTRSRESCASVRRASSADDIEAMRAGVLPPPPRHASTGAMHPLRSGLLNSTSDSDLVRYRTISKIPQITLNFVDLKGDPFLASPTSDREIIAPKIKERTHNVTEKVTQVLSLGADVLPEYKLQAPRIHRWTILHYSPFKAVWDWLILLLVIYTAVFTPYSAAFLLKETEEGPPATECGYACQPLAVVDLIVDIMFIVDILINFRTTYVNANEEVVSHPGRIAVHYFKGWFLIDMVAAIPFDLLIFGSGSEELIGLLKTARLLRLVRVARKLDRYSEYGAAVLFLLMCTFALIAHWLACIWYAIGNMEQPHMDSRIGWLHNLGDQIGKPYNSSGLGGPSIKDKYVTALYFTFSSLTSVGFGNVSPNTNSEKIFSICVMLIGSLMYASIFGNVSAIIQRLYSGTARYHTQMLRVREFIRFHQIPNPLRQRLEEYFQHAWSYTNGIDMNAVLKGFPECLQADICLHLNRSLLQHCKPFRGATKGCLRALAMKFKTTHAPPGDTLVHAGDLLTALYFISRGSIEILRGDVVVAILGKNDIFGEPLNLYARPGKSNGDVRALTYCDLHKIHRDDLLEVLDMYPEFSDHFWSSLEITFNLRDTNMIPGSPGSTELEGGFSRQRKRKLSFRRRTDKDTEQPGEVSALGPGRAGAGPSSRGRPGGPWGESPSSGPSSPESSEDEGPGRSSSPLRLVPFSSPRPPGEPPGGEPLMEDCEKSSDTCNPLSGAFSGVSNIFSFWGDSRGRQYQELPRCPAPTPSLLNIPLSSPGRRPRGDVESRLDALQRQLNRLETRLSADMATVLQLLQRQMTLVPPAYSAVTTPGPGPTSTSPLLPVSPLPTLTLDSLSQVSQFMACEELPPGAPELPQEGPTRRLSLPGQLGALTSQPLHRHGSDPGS

[7] = Stability in rat plasma assessed as parent compound remaining at 10 uM after 30 mins by UPLC-MS analysis; assay type: ADME, cell-free; conditions: read-out: Stabilty; outline: as §4
A549 = test: Cytotoxicity against human A549 cells assessed as cell viability incubated for 24 hrs in presence of IL-1beta by MTT assay; assay type: cell-based; conditions: a549, 24 h
Outline: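 A549 cells exposed to compounds at 1 µM with interleukin-1β (1 ng/mL) for 24 h; viability read by MTT assay.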

[8] = Metabolic stability in rat liver microsomes assessed as parent compound remaining at 1 uM incubated for 30 mins in presence of NADPH by LC-MS/MS analysis; assay type: ADME, Microsome; conditions: read-out: Stabilty; outline: as §2
[9] = Selectivity index, ratio of IC50 for inhibition of mPGES-1 in human A549 cells assessed as reduction in IL-1beta stimulated PGI2 production to IC50 for inhibition of mPGES-1 in human A549 cells assessed as reduction in IL-1 beta stimulated PGE2 production
[10] = Metabolic stability in human liver microsomes assessed as parent compound remaining at 1 uM incubated for 30 mins in presence of NADPH by LC-MS/MS analysis; assay type: ADME, Microsome; conditions: read-out: Stabilty; outline: as §2
Prostaglandin E synthase [11] = biological target: T3, Prostaglandin E synthase (Mus musculus, UniProt Q9JM51); test: Inhibition of mPGES-1 in mouse RAW264.7 cells assessed as reduction in LPS-stimulated PGE2 production; assay type: cell-based
T3 sequence (Q9JM51 whole entry): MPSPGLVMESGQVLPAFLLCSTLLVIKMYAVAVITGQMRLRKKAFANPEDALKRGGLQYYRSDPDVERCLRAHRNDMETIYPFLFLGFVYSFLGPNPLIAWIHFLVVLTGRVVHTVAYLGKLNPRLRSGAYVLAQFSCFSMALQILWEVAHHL

CYP2C19 = CYP2C19 (Homo sapiens, UniProt P33261); test: Inhibition of CYP2C19 in human liver microsomes assessed as enzyme remaining activity at 10 uM using mephenytoin as substrate incubated for 20 mins in presence of NADPH by LC-MS/MS analysis relative to control; assay type: ADME; conditions: probe mephenytoin, read-out: Activity; outline: as §1
CYP2C19, sequence (P33261 whole entry): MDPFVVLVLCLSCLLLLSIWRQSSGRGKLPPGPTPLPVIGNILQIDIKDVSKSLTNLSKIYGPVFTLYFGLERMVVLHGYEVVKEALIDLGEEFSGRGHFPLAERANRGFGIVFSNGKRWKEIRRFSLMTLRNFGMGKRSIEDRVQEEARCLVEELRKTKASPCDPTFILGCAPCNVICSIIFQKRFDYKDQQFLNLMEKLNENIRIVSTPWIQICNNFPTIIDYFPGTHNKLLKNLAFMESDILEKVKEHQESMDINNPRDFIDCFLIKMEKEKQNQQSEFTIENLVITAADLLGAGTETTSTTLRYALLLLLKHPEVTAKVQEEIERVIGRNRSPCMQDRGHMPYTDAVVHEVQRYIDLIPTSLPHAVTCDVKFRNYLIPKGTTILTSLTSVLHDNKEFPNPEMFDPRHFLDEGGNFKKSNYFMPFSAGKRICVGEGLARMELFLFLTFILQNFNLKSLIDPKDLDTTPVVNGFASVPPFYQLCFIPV

CYP2C9 = CYP2C9 (Homo sapiens, UniProt P11712); test: Inhibition of CYP2C9 in human liver microsomes assessed as enzyme remaining activity at 10 uM using diclofenac as substrate incubated for 20 mins in presence of NADPH by LC-MS/MS analysis relative to control; assay type: ADME; conditions: probe diclofenac, read-out: Activity; outline: as §1
CYP2C9, sequence (P11712 whole entry): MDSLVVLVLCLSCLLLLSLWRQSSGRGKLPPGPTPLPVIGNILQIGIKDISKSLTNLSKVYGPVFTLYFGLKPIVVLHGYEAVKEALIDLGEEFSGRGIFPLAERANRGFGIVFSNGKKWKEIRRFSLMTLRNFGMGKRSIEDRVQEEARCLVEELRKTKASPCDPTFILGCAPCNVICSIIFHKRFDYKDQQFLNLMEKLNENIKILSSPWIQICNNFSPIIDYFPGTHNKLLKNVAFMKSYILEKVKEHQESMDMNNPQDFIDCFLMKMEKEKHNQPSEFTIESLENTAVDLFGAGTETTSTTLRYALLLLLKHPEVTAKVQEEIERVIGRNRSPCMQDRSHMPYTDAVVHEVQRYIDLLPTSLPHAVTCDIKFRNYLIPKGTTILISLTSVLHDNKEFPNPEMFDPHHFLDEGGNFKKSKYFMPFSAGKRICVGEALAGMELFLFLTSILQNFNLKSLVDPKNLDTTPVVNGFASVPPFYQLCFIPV

Prostaglandin E synthase [12] = biological target: T2, Prostaglandin E synthase; test: Inhibition of mPGES-1 activity in IL-1beta stimulated human A549 cells microsomes assessed as reduction in PGE2 production preincubated for 15 mins followed by PGH2 addition and measured after 1 mins by EIA; design: species or system Microsome; outline: as §3
[13] = biological target: T4, Prostaglandin E synthase (Homo sapiens) (UniProt O14684); test: Potency index, ratio of MK886 IC50 to test compound IC50 for inhibition of mPGES-1 in human A549 cells microsomes; conditions: Microsome
T4 sequence (whole entry): T2 sequence (O14684 whole entry)

SMILES | activity at 20 min, 10 µM (CYP3A4) [%] | activity at 20 min, 10 µM (CYP1A2) [%] | remaining at 0.5 h, 1 µM [1] [%] | IC50 (Prostaglandin E synthase [2]) [nM] | IC50 (Prostaglandin E synthase [3]) [nM] | activity at 20 min, 10 µM (CYP2D6) [%] | remaining at 0.5 h, 1 µM [4] [%] | remaining at 0.5 h, 10 µM [5] [%] | IC50 [6] [nM] | remaining at 0.5 h, 10 µM [7] [%] | Activity (A549) [µM] | remaining at 0.5 h, 1 µM [8] [%] | Ratio IC50 [9] | remaining at 0.5 h, 1 µM [10] [%] | IC50 (Prostaglandin E synthase [11]) [nM] | activity at 20 min, 10 µM (CYP2C19) [%] | activity at 20 min, 10 µM (CYP2C9) [%] | IC50 (Prostaglandin E synthase [12]) [nM] | Ratio IC50 [13]
O=C(Oc1ccc(OCc2ccccc2)cc1)N(Cc1ccccc1)S(=O)(=O)c1ccc(Cl)cc1 | > 100 | 99.4 | 37.7 | 160 | 7370 | > 100 | 53.4 | > 100 | 5200 | 2.1 | > 1 | 44.1 | 8 | 44.9 | 340 | 56.9 | 97 |  | 
CC(C)c1ccc2c(c1)c(SC(C)(C)C)c(CC(C)(C)C(=O)O)n2Cc1ccc(Cl)cc1 |  |  |  |  |  |  |  |  |  |  | > 1 |  |  |  |  |  |  |  | 
O=C(Nc1ccc(OCCCCc2ccccc2)cc1)N(Cc1ccccc1)S(=O)(=O)c1ccc(Cl)cc1 | 92.5 | 69.4 | 86.4 | 240 |  | 98.8 | 79 | 45 | > 10000 | 1.3 | > 1 | 74.5 | 4 | > 100 |  | 8.7 | 99.9 | 490 | 8
O=C(Oc1ccc(OCc2ccccc2)cc1)N(Nc1ccccc1)S(=O)(=O)c1ccc(Cl)cc1 | 73.6 | 75.7 | 48.5 | 190 |  | 57.1 | 42.2 | < 1 | 9600 | < 1 | > 1 | 16.3 |  | 66.6 | 60 | 77.9 | 88.4 | 610 | 
O=C(Nc1ccc(OCc2ccccc2)cc1)N(Cc1ccccc1)S(=O)(=O)c1ccc(Cl)cc1 |  |  |  | 610 |  |  |  |  |  |  | > 1 |  |  |  |  |  |  | > 30000 | 
O=C(Oc1ccc(OCc2ccccc2)cc1)N(Nc1cccc(Cl)c1)S(=O)(=O)c1ccc(Cl)cc1 |  |  |  | 150 |  |  |  |  |  |  | > 1 |  |  |  |  |  |  | > 30000 | 
